Paper PMC7325368 (Journal of Clinical Oncology, 2020)
pIC50: −log10 of the molar value. “And” between values parts separate entries of the source, which are not always exact repeats. Identical values can stand only once. Like-named read-outs stand apart in the source and are kept apart here.

Experiments:
B-RAF–mutated melanoma = conditions: patients with B-RAF–mutated melanoma ref 12, 33; cited from earlier work
[1] = Plasma pharmacokinetics in patients; type: in vivo; conditions: human
In short: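 Oral test compound given as a single dose on cycle 1, day 1, then a 2-day treatment-free period for single-dose PK sampling, then once daily on days 4–24 and continuously in 21-day cycles. Doses were 10–60 mg. Plasma was sampled at prespecified time points on cycle 1, day 1 and cycle 2, day 1. Accumulation ratios for Cmax, AUC0-9 and AUC0-24 were taken as cycle 2/cycle 1.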

[2] = tested on: B-RAF–mutated solid tumors; assay: Antitumor activity; type: in vivo, human
[3] = tested on: patients with advanced/metastatic solid tumors; assay: Safety and tolerability; type: in vivo, human
[4] = tested on: K-RAS/N-RAS–mutated solid tumors; assay: Antitumor activity; type: in vivo, human
VEGFR2 = conditions: inhibition of VEGFR2 ref 15; cited from earlier work
[5] = tested on: tumor FDG uptake in patients with solid tumors; assay: FDG-PET-CT scans; type: in vivo, human
In short: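 Exploratory FDG uptake measured by FDG-PET-CT at screening and again on cycle 2, day 1 (± 3 days) in patients receiving the oral test compound once daily in 21-day cycles. Each patient's on-treatment uptake category was compared with the baseline scan.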

[6] = tested on: B-RAF– or K-RAS/N-RAS–mutated solid tumors; type: in vivo, human
In short: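 Oral test compound once daily: escalation cohorts at 5–60 mg; expansion at 30 mg/d in 21-day cycles in patients with B-RAF or K-RAS/N-RAS mutations. Treatment continued until unacceptable toxicity or withdrawal, with treatment beyond progression allowed if clinically beneficial. Response and stable disease scored per RECIST v1.1, investigator-assessed in expansion. Time-to-event end points summarized by Kaplan-Meier estimators.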

[7] = tested on: EGFR, DDR1, DDR2, EPHA3, FLT3, VEGFR2, ABL1, RET, EPHGA7, EPHB2, MNK2, and ZAK; conditions: EPHGA7, EPHB2, MNK2, ZAK ref 15; cited from earlier work
[8] = B-RAF^mut patients (n = 53), both phases
[9] = Dose Expansion (n = 96), 30 mg/d
[10] = K-RAS^mut/N-RAS^mut patients (n = 66), both phases
[11] = cycle 2, day 1, 34 patients (7 missing postbaseline results)
[12] = cycle 2, day 1 vs baseline, 1 patient

In the case of `CC(C)(C)c1nc(-c2cccc(NS(=O)(=O)c3c(F)cccc3F)c2F)c(-c2ccnc(N)n2)s1` [dabrafenib], the DCR (B-RAF–mutated melanoma) is given as 91% and the ORR (B-RAF–mutated melanoma) is given as 50%.
In the case of `O=C1CCc2c(Oc3ccc4c(c3)[C@@H]3[C@H](O4)[C@H]3c3nc4ccc(C(F)(F)F)cc4[nH]3)ccnc2N1` [lifirafenib], the half-life ([1]; oral) was 15 to 59 h, the Tmax ([1]; po) was 3 h and the “Patients with duration of treatment > 1 year” value ([2]; B-RAF mutations) was 10 n. The DCR ([2]; B-RAF^V600–mutated thyroid cancer (3 patients)) was 100%, the ORR ([2]; B-RAF^V600–mutated thyroid cancer, one of 3 patients confirmed PR) was 33.3% and the “Best overall response (confirmed): CR” value [2, 8] was 1 (1.9) No. (%). The “Best overall response (confirmed): NE/missing” value [2, 8] was 9 (17.0) No. (%), the “Best overall response (confirmed): PD” value [2, 8] was 8 (15.1) No. (%) and the “Best overall response (confirmed): SD” value [2, 8] was 27 (50.9%) No. (%) and 27 (50.9) No. (%). For the same compound, the “Disease control rate (CR + PR + SD)” value [2, 8] was 36 (67.9) No. (%), the “Objective response rate (CR + PR)” value [2, 8] was 9 (17.0) No. (%) and the “Patients with confirmed PR” value ([2]; B-RAF–mutated thyroid cancer/PTC) was 2 n. For the same compound, the “Patients with confirmed PR” value ([2]; human, in vivo) was 1 n, the “Patients with dose interruptions/reductions as a result of drug toxicity” value ([3]; 40 mg/d, typically between days 13 and 28 of cycle 1) was 70% and the “TEAE Abdominal pain, upper, Any Grade” value ([3]; Dose Escalation (n = 35)) was 4 (11.4) No. (%). The “TEAE Abdominal pain, upper, Grade ≥ 3” value ([3]; Dose Escalation (n = 35)) was 0 (0.0) No. (%), the “TEAE Gastroesophageal reflux disease, Any Grade” value ([3]; Dose Escalation (n = 35)) was 6 (17.1) No. (%) and the “TEAE Gastroesophageal reflux disease, Grade ≥ 3” value ([3]; Dose Escalation (n = 35)) was 0 (0.0) No. (%). The “TEAE Musculoskeletal chest pain, Any Grade” value ([3]; Dose Escalation (n = 35)) was 6 (17.1) No. (%), the “TEAE Musculoskeletal chest pain, Grade ≥ 3” value ([3]; Dose Escalation (n = 35)) was 0 (0.0) No. (%) and the “TEAE Palmoplantar erythrodysesthesia syndrome, Any Grade” value ([3]; Dose Escalation (n = 35)) was 11 (31.4) No. (%). For the same compound, the “TEAE Palmoplantar erythrodysesthesia syndrome, Grade ≥ 3” value ([3]; Dose Escalation (n = 35)) was 2 (5.7) No. (%), the “TEAE Upper respiratory tract infection, Any Grade” value ([3]; Dose Escalation (n = 35)) was 6 (17.1) No. (%) and the “TEAE Upper respiratory tract infection, Grade ≥ 3” value ([3]; Dose Escalation (n = 35)) was 0 (0.0) No. (%). The “TEAE Urinary tract infection, Any Grade” value ([3]; Dose Escalation (n = 35)) was 4 (11.4) No. (%), the “TEAE Urinary tract infection, Grade ≥ 3” value ([3]; Dose Escalation (n = 35)) was 0 (0.0) No. (%) and the “TEAE γ-Glutamyl transferase increase, Any Grade” value ([3]; Dose Escalation (n = 35)) was 6 (17.1) No. (%). For the same compound, the “TEAE γ-Glutamyl transferase increase, Grade ≥ 3” value ([3]; Dose Escalation (n = 35)) was 4 (11.4) No. (%), the “TEAE Abdominal pain, upper, Any Grade” value [3, 9] was 8 (8.3) No. (%) and the “TEAE Abdominal pain, upper, Grade ≥ 3” value [3, 9] was 2 (2.1) No. (%). The “TEAE Gastroesophageal reflux disease, Any Grade” value [3, 9] was 4 (4.2) No. (%), the “TEAE Gastroesophageal reflux disease, Grade ≥ 3” value [3, 9] was 0 (0.0) No. (%) and the “TEAE Musculoskeletal chest pain, Any Grade” value [3, 9] was 7 (7.3) No. (%). For the same compound, the “TEAE Musculoskeletal chest pain, Grade ≥ 3” value [3, 9] was 0 (0.0) No. (%), the “TEAE Palmoplantar erythrodysesthesia syndrome, Any Grade” value [3, 9] was 20 (20.8) No. (%) and the “TEAE Palmoplantar erythrodysesthesia syndrome, Grade ≥ 3” value [3, 9] was 1 (1.0) No. (%). The “TEAE Upper respiratory tract infection, Any Grade” value [3, 9] was 5 (5.2) No. (%), the “TEAE Upper respiratory tract infection, Grade ≥ 3” value [3, 9] was 0 (0.0) No. (%) and the “TEAE Urinary tract infection, Any Grade” value [3, 9] was 10 (10.4) No. (%). The “TEAE Urinary tract infection, Grade ≥ 3” value [3, 9] was 1 (1.0) No. (%), the “TEAE γ-Glutamyl transferase increase, Any Grade” value [3, 9] was 4 (4.2) No. (%) and the “TEAE γ-Glutamyl transferase increase, Grade ≥ 3” value [3, 9] was 4 (4.2) No. (%). For the same compound, the “Time to occurrence of dose-limiting thrombocytopenia” value ([3]; after initial dosing, dose escalation) was 2-3 weeks, the “Patients who experienced reversible DLTs” value ([3]; among patients eligible for DLT assessment (n = 31), dose escalation) was 6 patients and the “DLT: grade 3 increased ALT” value ([3]; dose escalation) was 1 n. For the same compound, the “DLT: grade 4 thrombocytopenia” value ([3]; dose escalation) was 5 n, the “Grade ≥ 3 treatment-related TEAE fatigue” value ([3]; dose escalation) was 11.4% and the “Grade ≥ 3 treatment-related TEAE hypertension” value ([3]; dose escalation) was 11.4%. For the same compound, the “Grade ≥ 3 treatment-related TEAE thrombocytopenia” value ([3]; dose escalation) was 14.3%, the “Patients with TEAEs that led to discontinuation” value ([3]; dose escalation (n = 35), five patients) was 14.3% and the “Patients with grade ≥ 3 TEAEs (including DLTs)” value ([3]; dose escalation, 26 patients) was 74.3%. For the same compound, the “Share of patients reporting grade ≥ 3 TEAEs” value ([3]; dose escalation, 40, 50, and 60 mg/d cohorts) was 61.5%, the “Share of patients reporting grade ≥ 3 TEAEs” value ([3]; dose escalation, lower-dose cohorts) was 38.5% and the “Dose-limiting thrombocytopenia that occurred at 40 and 60 mg/d” value ([3]; dose escalation, n = 2 each (eighty percent)) was 4 of 5. For the same compound, the “Maximum tolerated dose (MTD)” value ([3]; dose escalation, once-daily oral dosing) was 40 mg/day, the “Grade ≥ 3 treatment-related AE fatigue” value ([3]; dose expansion) was 7.3% and the “Grade ≥ 3 treatment-related AE hypertension” value ([3]; dose expansion) was 8.3%. For the same compound, the “Patients with TEAEs that led to discontinuation” value ([3]; dose expansion (n = 96), 19 patients) was 19.8%, the “Patients with serious TEAEs” value ([3]; dose expansion (n = 96), 56 patients) was 58.3% and the “Patients with grade ≥ 3 TEAEs” value ([3]; dose expansion (n = 96), 68 patients) was 70.8%. The “Patients with AEs that led to a dose adjustment” value ([3]; dose expansion, fifty patients) was 52%, the “Patients with TEAEs that led to death (considered unrelated to treatment)” value ([3]; dose expansion, four patients, 6 TEAEs) was 4.2% and the “Cutaneous SCC or keratoacanthoma” value ([3]; during the entire study) was “not reported”. For the same compound, the “DLTs that occurred at doses ≥ 40 mg/d” value ([3]; of 6 patients with DLTs, dose escalation) was 5 patients, the “Time to platelet count recovery” value ([3]; platelet transfusion or prednisolone and withholding of lifirafenib) was 6 to 20 days and the “Patients with confirmed PR” value ([4]; K-RAS codon 12–mutated NSCLC, 30 mg/d) was 1 n. The “Patients with duration of treatment > 1 year” value ([4]; K-RAS mutations) was 5 n, the “Patients with confirmed responses” value ([4]; K-RAS mutations, entire study) was 2 patients and the Responses ([4]; K-RAS/N-RAS–mutated colorectal cancer (n = 20)) was “No responses”. The “Best overall response (confirmed): CR” value [4, 10] was 0 No. (%), the “Best overall response (confirmed): NE/missing” value [4, 10] was 15 (22.7) No. (%) and the “Best overall response (confirmed): PD” value [4, 10] was 16 (24.2) No. (%). For the same compound, the “Best overall response (confirmed): PR” value [4, 10] was 2 (3.0) No. (%), the “Best overall response (confirmed): SD” value [4, 10] was 33 (50.0) No. (%) and the “Disease control rate (CR + PR + SD)” value [4, 10] was 35 (53.0) No. (%). The “Objective response rate (CR + PR)” value [4, 10] was 2 (3.0) No. (%), the “Patients with SD” value ([4]; K-RAS– or N-RAS–mutated CRC) was “Twelve” and the “Patients with SD” value ([4]; K-RAS–mutated NSCLC (codon 12 mutated and K-RAS G13D, n = 1 each)) was 2 patients. For the same compound, the “Patients with SD” value ([4]; K-RAS–mutated endometrial cancer (codon 12 mutated, n = 4; codon 2 mutated, n = 1)) was 5 patients, the “Patients with confirmed PR” value ([4]; K-RAS–mutated endometrial cancer, 20 mg/d) was 1 n and the ORR ([4]; patients with K-RAS mutations, entire study) was 3.4%. The “Patients with SD” value ([4]; patients with K-RAS mutations, entire study, 32 patients) was 54.2%, the pIC50 (VEGFR2) was 6.97 and the “Patients with high FDG uptake” value [5, 11] was 15 patients. For the same compound, the “Patients with low FDG uptake” value [5, 11] was 1 patient, the “Patients with moderate FDG uptake” value [5, 11] was 10 patients and the “Patients with no FDG uptake” value [5, 11] was 1 patient. For the same compound, the “Patients who changed from high to low FDG uptake” value [5, 12] was 2.9%, the “Patients who changed from low to no FDG uptake” value [5, 12] was 2.9% and the “Patients who changed from high to moderate FDG uptake” value ([5]; cycle 2, day 1 vs baseline, 7 patients) was 20.6%. The “Patients with partial metabolic reduction per EORTC criteria” value ([5]; dose escalation) was 11 patients, the “Patients with complete metabolic reduction” value ([5]; dose escalation, B-RAF mutation, 40 mg/d) was 1 patient and the “Patients with partial/complete metabolic reductions by FDG-PET-CT scan” value ([5]; dose escalation, of 34 patients) was 12 patients. For the same compound, the “Patients with partial/complete metabolic reduction who received ≥ 30 mg/d” value ([5]; of 12 patients with metabolic reductions) was 11 patients, the “Patients with confirmed clinical responses” value ([6]; dose escalation, n = 3, all had FDG-PET-CT responses) was 8.6% and the “Median DoR” value ([6]; dose escalation, 95% CI, 6.8 to 31.7 months) was 31.7 months. For the same compound, the “Median DoR” value ([6]; dose expansion, 95% CI, 1.9 months to not reached) was 11.1 months, the “Median duration of SD” value ([6]; dose expansion, 95% CI, 3.5 to 4.9 months) was 4.1 months and the “IC50s relative to that for B-RAF^V600E” value [7] was no more than 10 fold.
In the case of `CCCS(=O)(=O)Nc1ccc(F)c(C(=O)c2c[nH]c3ncc(-c4ccc(Cl)cc4)cc23)c1F` [vemurafenib], the ORR (B-RAF–mutated melanoma) is listed as 48%.
